Our source for the inhibition, IC50 and Ratio IC50 values is ChEMBL document CHEMBL3232924, “Synthesis and biological evaluation of novel bis-aromatic amides as novel PTP1B inhibitors” (Bioorg Med Chem Lett, 2014).

The inhibition is the relative decrease from the control value, in per cent. For orientation: pIC50 means the IC50 on a negative log10 scale, so that one unit is a factor of ten. Read a high pIC50 as a small IC50.

pIC50: −log10 of the molar value. Calls of active or inactive are those of the source. No cut-off for these calls is given here. Bounds are passed on as bounds.

In assay [1] the target is T1, Tyrosine-protein phosphatase non-receptor type 1 (Homo sapiens) (UniProt P18031).
T1 sequence (whole entry): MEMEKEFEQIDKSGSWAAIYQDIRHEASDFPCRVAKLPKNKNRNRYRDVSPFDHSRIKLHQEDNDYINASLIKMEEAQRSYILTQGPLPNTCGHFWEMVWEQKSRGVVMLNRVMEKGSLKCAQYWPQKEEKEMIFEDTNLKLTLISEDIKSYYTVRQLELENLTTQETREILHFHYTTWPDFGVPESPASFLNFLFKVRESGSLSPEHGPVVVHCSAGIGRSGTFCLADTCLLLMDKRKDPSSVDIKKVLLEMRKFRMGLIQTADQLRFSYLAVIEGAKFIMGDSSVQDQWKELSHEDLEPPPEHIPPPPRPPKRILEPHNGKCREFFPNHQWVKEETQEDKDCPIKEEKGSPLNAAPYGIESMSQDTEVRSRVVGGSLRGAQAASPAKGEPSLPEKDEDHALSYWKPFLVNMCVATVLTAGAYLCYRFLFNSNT
The assay is described as follows: Inhibition of PTP1B (unknown origin) using pNPP as substrate at 20 ug/ml.

Assay [2] addresses T2, Tyrosine-protein phosphatase non-receptor type 1 (Homo sapiens, UniProt P18031).
T2 sequence (P18031 whole entry): T1 sequence (whole entry)
The assay is described as follows: Inhibition of PTP1B (unknown origin) using pNPP as substrate.

The target of assay [3] is T3, Tyrosine-protein phosphatase non-receptor type 6 (Homo sapiens, UniProt P29350). Kind of assay: Inhibition of SHP-1 (unknown origin) using 3-o-methylfluorescein phosphate as substrate at 20 ug/ml.
The target in assay [4] is T4, Tyrosine-protein phosphatase non-receptor type 11 (Homo sapiens) (UniProt Q06124).
T4 sequence (whole entry): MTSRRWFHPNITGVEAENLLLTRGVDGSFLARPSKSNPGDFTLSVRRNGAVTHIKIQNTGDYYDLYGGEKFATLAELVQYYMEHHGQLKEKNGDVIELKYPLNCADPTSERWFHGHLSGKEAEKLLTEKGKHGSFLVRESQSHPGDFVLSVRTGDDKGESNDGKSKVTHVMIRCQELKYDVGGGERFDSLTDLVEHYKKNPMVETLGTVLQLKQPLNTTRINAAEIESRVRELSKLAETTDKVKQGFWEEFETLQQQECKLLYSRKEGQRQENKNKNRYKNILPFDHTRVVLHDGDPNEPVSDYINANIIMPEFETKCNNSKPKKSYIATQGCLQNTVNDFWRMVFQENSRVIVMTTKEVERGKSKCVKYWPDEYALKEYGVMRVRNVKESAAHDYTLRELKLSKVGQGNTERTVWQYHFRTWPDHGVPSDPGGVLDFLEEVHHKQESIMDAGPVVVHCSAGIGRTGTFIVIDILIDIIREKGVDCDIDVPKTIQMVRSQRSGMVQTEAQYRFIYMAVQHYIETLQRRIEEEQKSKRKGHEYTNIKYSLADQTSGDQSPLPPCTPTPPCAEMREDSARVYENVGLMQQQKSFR
Kind of assay: Inhibition of SHP-2 (unknown origin) using 3-o-methylfluorescein phosphate as substrate at 20 ug/ml.

The target of assay [5] is T5, Tyrosine-protein phosphatase non-receptor type 2 (Homo sapiens, UniProt P17706).
T5 sequence (P17706 whole entry): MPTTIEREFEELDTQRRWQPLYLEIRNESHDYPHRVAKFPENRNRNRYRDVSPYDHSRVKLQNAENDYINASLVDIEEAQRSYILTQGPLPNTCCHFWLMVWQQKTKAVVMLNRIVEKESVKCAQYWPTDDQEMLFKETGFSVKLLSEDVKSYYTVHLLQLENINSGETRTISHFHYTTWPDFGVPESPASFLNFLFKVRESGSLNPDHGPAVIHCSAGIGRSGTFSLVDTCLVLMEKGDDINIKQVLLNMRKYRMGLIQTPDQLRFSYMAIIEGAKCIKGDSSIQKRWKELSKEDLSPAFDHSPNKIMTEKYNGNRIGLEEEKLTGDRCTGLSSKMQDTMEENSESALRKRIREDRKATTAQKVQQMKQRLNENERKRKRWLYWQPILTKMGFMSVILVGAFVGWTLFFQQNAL
Kind of assay: Inhibition of TCPTP (unknown origin) using pNPP as substrate.

The species named for a further assay is Homo sapiens. Kind of assay: Selectivity ratio of IC50 for TCPTP (unknown origin) to IC50 for PTP1B (unknown origin). The procedure, abridged: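 Colorimetric assay with pNPP as substrate, run the same way for PTP1B and TCPTP. IC50 was obtained by regression analysis and reported as mean ± SD of three replications. The selectivity ratio is TCPTP IC50 divided by PTP1B IC50.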

The target in assay [6] is Receptor-type tyrosine-protein phosphatase F (Homo sapiens, UniProt P10586). Kind of assay: Inhibition of LAR (unknown origin) using 3-o-methylfluorescein phosphate as substrate at 20 ug/ml.
For the next assay, the system named is CHO. The assay is described as follows: Inhibition of PTP1B in CHO cells overexpressing human insulin receptor assessed as increase in insulin-stimulated tyrosine phosphorylation of insulin receptor beta at 5 to 20 uM by immunoblot analysis. Conditions: Cricetulus griseus. It counts as cell-based. The gist of the method: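 CHO cells overexpressing human insulin receptor were treated with compound, with DMSO as negative control. Tyrosine-phosphorylated insulin receptor β was detected by immunoblot.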
In general terms: In western blotting, separated proteins are transferred to a membrane and probed.

Assay [7] addresses T1, Tyrosine-protein phosphatase non-receptor type 1 (Homo sapiens). Kind of assay: Competitive inhibition of PTP1B (unknown origin) using pNPP as substrate by Lineweaver-Burk plot analysis. The gist of the method:
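Kinetic analysis: initial velocities were measured across various pNPP concentrations at several fixed inhibitor concentrations. Inhibition mode was assigned from Lineweaver–Burk double-reciprocal plots.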

For assay [8] the target is unchanged. The assay is described as follows: Fast-binding inhibition of PTP1B (unknown origin) using pNPP as substrate.
For assay [9], the target named is T6, Tyrosine-protein phosphatase non-receptor type 2 (Homo sapiens) (UniProt P17706).
T6 sequence (whole entry): T5 sequence (P17706 whole entry)
Kind of assay: Inhibition of TCPTP (unknown origin) using pNPP as substrate at 20 ug/ml.

The target in assay [10] is T3, Tyrosine-protein phosphatase non-receptor type 6. Kind of assay: Inhibition of SHP-1 (unknown origin) using 3-o-methylfluorescein phosphate as substrate. The procedure, abridged:
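SHP-1 activity was read with 3-O-methylfluorescein phosphate (OMFP) as substrate. IC50 was derived by regression analysis and given as mean ± SD of three replications.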

The target in assay [11] is T7, Tyrosine-protein phosphatase non-receptor type 11 (Homo sapiens, UniProt Q06124).
T7 sequence (Q06124 whole entry): T4 sequence (whole entry)
The assay is described as follows: Inhibition of SHP-2 (unknown origin) using 3-o-methylfluorescein phosphate as substrate. The procedure, abridged: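 Phosphatase activity was measured with 3-O-methylfluorescein phosphate (OMFP) as substrate, in the same assay format used for SHP-1. IC50 was obtained by regression analysis and reported as mean ± SD of three replicates.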

Chain of Receptor-type tyrosine-protein phosphatase F (P10586 whole entry): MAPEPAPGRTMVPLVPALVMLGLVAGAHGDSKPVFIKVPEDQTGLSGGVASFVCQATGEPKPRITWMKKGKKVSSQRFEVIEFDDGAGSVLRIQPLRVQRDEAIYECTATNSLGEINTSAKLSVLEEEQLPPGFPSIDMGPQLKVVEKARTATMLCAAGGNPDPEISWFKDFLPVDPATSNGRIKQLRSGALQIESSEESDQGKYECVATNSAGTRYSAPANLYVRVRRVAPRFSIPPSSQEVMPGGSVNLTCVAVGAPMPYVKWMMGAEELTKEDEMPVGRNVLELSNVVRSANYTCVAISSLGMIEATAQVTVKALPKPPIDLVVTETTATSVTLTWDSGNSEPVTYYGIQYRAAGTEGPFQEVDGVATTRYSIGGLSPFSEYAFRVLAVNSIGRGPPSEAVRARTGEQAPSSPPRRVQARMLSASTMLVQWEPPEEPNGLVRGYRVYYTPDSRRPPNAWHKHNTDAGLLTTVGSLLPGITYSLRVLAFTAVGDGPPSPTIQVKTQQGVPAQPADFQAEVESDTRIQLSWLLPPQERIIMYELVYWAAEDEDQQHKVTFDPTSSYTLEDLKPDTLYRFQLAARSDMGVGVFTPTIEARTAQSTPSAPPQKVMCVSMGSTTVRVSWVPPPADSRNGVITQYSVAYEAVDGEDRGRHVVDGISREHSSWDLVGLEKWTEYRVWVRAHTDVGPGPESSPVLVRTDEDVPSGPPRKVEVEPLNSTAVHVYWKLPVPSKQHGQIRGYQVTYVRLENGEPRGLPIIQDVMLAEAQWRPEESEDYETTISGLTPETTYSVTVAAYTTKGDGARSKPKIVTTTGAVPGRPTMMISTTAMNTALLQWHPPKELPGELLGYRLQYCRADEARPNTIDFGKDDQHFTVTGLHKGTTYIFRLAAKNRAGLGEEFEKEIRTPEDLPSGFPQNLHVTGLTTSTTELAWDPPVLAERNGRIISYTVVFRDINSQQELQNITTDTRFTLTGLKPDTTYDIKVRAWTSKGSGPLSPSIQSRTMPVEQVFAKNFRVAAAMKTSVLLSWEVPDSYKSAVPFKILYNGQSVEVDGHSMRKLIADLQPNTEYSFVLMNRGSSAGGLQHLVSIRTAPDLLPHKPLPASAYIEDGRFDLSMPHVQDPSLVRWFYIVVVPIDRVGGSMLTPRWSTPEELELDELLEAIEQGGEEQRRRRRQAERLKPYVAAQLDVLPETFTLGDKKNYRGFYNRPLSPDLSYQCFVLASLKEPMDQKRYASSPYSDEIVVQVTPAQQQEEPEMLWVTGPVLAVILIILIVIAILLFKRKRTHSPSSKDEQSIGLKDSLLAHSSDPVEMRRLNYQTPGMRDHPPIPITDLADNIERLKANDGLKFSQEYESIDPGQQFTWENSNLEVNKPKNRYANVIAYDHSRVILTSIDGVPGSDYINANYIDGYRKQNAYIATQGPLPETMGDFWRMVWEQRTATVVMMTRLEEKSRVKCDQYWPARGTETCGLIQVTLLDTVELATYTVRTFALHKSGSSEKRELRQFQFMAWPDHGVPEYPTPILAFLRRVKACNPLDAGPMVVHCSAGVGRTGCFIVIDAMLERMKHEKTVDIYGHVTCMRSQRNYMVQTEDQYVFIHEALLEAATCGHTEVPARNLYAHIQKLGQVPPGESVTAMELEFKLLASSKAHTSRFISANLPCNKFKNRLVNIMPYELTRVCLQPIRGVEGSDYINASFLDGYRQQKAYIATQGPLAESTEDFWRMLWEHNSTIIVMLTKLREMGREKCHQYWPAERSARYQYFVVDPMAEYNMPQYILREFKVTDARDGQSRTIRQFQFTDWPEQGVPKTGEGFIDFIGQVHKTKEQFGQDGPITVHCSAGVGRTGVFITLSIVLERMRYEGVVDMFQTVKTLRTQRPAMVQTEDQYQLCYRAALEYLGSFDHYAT
T3 sequence (P29350 whole entry): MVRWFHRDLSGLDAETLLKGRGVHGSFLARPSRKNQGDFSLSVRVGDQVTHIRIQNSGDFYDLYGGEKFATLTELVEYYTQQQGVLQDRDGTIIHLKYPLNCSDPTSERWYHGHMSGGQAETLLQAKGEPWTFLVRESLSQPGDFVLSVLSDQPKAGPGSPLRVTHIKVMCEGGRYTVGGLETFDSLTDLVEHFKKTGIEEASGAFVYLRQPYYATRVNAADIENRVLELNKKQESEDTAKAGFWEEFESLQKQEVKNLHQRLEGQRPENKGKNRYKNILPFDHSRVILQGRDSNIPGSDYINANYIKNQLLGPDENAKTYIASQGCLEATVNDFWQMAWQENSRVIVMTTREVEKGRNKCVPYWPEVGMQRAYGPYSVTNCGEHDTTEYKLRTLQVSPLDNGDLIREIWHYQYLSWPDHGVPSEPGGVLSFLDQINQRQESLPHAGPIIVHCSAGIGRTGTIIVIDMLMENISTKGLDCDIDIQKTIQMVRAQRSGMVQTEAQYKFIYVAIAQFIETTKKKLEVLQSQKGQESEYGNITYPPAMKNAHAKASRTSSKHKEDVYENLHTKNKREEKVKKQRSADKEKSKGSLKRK

`O=C(Nc1ccc(-c2ccc(NC(=O)c3ccccc3)cc2)cc1)c1ccccc1`: the inhibition in assay [1] turned out to be 95.2%. Also, the pIC50 in [2] was 4.92.

As to `O=C(Nc1ccc(-c2ccc(NC(=O)C3CCN(C(=O)c4ccccc4)CC3)cc2)cc1)C1CCN(C(=O)c2ccccc2)CC1`, the inhibition in assay [3] is less than 50%; in assay [1], 94.1%; in assay [4], less than 50%; in assay [6] it was less than 50%. Also, the pIC50 in [2] was 5.58; in assay [5], 5.12. In addition, the Ratio IC50 in the assay listed under Homo sapiens turned out to be 2.88.

Consider `O=C(Nc1ccc(-c2ccc(NC(=O)C3CCN(C(=O)c4ccco4)CC3)cc2)cc1)C1CCN(C(=O)c2ccco2)CC1`, for which the inhibition in assay [3] is less than 50%; in assay [1], 94%; in [4], less than 50%; in assay [6], less than 50%. Besides, the inhibition entry (in the assay on CHO; in assay [7]; in assay [8]) was “Active” throughout. The pIC50 in assay [2] was 5.63; in assay [5], 4.91. Besides, in the assay filed under Homo sapiens, the Ratio IC50 came to 5.29.

`O=C(Nc1ccc(-c2ccc(NC(=O)c3ccc(F)cc3)cc2)cc1)c1ccc(F)cc1`: the inhibition in assay [1] turned out to be 98.6%. Further, the pIC50 in [2] was 4.72.

Regarding `O=C(Nc1ccc(-c2ccc(NC(=O)c3cccs3)cc2)cc1)c1cccs1`, in [1], the inhibition was 38.1%.

Turning to `COC(=O)c1ccc(-c2ccc(N)cc2)cc1`, the inhibition in assay [1] was determined as 31.5%.

For the compound `COC(=O)c1ccc(-c2ccc(NC(=O)c3ccccc3)cc2)cc1`, in assay [1], the inhibition amounted to 69.4%. Moreover, in [2], the pIC50 is 4.99.

`O=C(Nc1ccc(F)cc1)c1ccc(-c2ccc(C(=O)Nc3ccc(F)cc3)cc2)cc1` displayed an inhibition in assay [1] of 7.92%.

The compound `COc1ccc(C(=O)Nc2ccc(-c3ccc(NC(=O)c4ccc(OC)cc4)cc3)cc2)cc1` returned an inhibition in [1] of 11.9%.

For `O=C(Nc1ccc(-c2ccc(NC(=O)C3CCN(C(=O)c4ccc(F)cc4)CC3)cc2)cc1)C1CCN(C(=O)c2ccc(F)cc2)CC1`, the inhibition in [3] is less than 50%; in [9], less than 50%; in assay [1], 95.3%; in [4] it was less than 50%; in assay [6], less than 50%. Moreover, the pIC50 in assay [2] is 5.30.

In turn, `O=C(Nc1ccc(-c2ccc(NC(=O)[C@@H]3CCCN3)cc2)cc1)[C@@H]1CCCN1` came in with an inhibition in [1] of 0.7%.

Take `CC(C)CC(=O)N1CCC(C(=O)Nc2ccc(-c3ccc(NC(=O)C4CCN(C(=O)CC(C)C)CC4)cc3)cc2)CC1`: the inhibition in assay [1] was 70%. Moreover, the pIC50 in [2] is 4.92.

`O=C(Nc1ccc(-c2ccc(NC(=O)C3CCN(C(=O)C4CCCCC4)CC3)cc2)cc1)C1CCN(C(=O)C2CCCCC2)CC1` came in with an inhibition in [1] of 61%. In [2], the pIC50 was 4.83.

With `CC(C)(C)OC(=O)N1CCC[C@H]1C(=O)Nc1ccc(-c2ccc(NC(=O)[C@@H]3CCCN3C(=O)OC(C)(C)C)cc2)cc1`, the inhibition in assay [1] came to 43.5%.

Consider `O=C(Nc1ccc(-c2ccc(NC(=O)c3ccc(F)cc3)cn2)cc1)c1ccc(F)cc1`, for which the inhibition in [9] is less than 50%; in assay [1] it was 71%; in [6] it was less than 50%. Moreover, the pIC50 is 5.22 in assay [2] and 4.75 in [10].

`O=C(Nc1ccccc1)c1ccc(-c2ccc(C(=O)Nc3ccccc3)cc2)cc1`: in assay [1], the inhibition came to 62.8%. For the same compound, in assay [2], the pIC50 is 4.73.

`O=C(Nc1ccc(-c2ccc(NC(=O)c3ccco3)cc2)cc1)c1ccco1`: the pIC50 is 4.72 in assay [2], 4.41 in assay [10] and 4.29 in assay [5]. Besides, the Ratio IC50 in the assay filed under Homo sapiens was 2.64. The inhibition in [6] was less than 50%.

Consider `O=C(Nc1ccc(-c2ccc(C(=O)Nc3ccccc3)cc2)cc1)c1ccccc1`, for which the inhibition in [3] is less than 50%; in assay [9], less than 50%; in assay [1], 81.2%; in [4] it was less than 50%; in assay [6], less than 50%. Besides, the pIC50 in [2] is 5.34.

On to `CC(C)(C)OC(=O)N1CCC(C(=O)Nc2ccc(-c3ccc(NC(=O)C4CCN(C(=O)OC(C)(C)C)CC4)cc3)cc2)CC1`, for which the inhibition was 71.1% in assay [1], less than 50% in [4] and less than 50% in assay [6]. Further, the pIC50 in assay [2] is 5.02; in assay [10], 4.74; in assay [5], 4.67. The Ratio IC50 in the assay filed under Homo sapiens is 2.23.

For `O=C(Nc1ccc(-c2ccc(NC(=O)C3CCCCC3)cn2)cc1)C1CCCCC1`, the inhibition in [3] was less than 50%; in assay [1], 82.1%; in assay [4], less than 50%; in assay [6], less than 50%. For the same compound, the figures for the pIC50 in [2] and in assay [5] were 5.15 and 4.64, respectively. For the same compound, the Ratio IC50 in the assay filed under Homo sapiens worked out at 3.2.

In turn, `COc1cc(C(=O)Nc2ccc(-c3ccc(NC(=O)c4cc(OC)c(OC)c(OC)c4)cc3)cc2)cc(OC)c1OC` displayed an inhibition in assay [1] of 47.4%.

`O=C(Nc1ccc(-c2ccc(NC(=O)C3CCNCC3)cc2)cc1)C1CCNCC1` registered an inhibition in [1] of 10.3%.

As to `CC(C)CC(=O)Nc1ccc(-c2ccc(NC(=O)CC(C)C)cn2)cc1`, the inhibition in assay [1] was 58.1%. For the same compound, the pIC50 in [2] was 4.58.

Turning to SODIUM ORTHOVANAD, the pIC50 is 4.46 in assay [11] and 4.75 in [10].

As to `CC(C)CC(=O)Nc1ccc(-c2ccc(NC(=O)CC(C)C)cc2)cc1`, the inhibition in assay [1] is 90.7%. The compound also showed a pIC50 in assay [2] of 4.78.

`O=C(Nc1ccc(-c2ccc(NC(=O)C3CCCCC3)cc2)cc1)C1CCCCC1` gave an inhibition in [1] of 84.6%. The same compound gave a pIC50 in assay [2] of 4.90.

As for `O=C(Nc1ccc(-c2ccc(NC(=O)c3ccccc3)cn2)cc1)c1ccccc1`, the inhibition in assay [3] was less than 50%; in [1], 83.9%; in assay [4] it was less than 50%; in assay [6], less than 50%. The pIC50 in assay [2] was 5.27; in assay [5] it was 4.58. In the assay filed under Homo sapiens, the Ratio IC50 was 4.87.

In the case of `O=C(Nc1ccc(-c2ccc(NC(=O)c3ccco3)cn2)cc1)c1ccco1`, the inhibition in [1] was found to be 86.4%. Moreover, the pIC50 in [2] was 4.96.
